Usually inhibition stands for the percentage by which the read-out fell short of the control.

Series [1] is described as follows: Anticancer activity against human BE(2)-C cells transfected with full-length human cloned RARbeta2 expressing pMEP4 vector assessed as reduction of cell viability at 5 uM after 96 hrs by Alamar blue assay relative to compound treated pMEP4 empty vector cloned cells. The format is functional. The procedure, abridged:
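RARβ-pMEP4 and empty-vector BE(2)-C cells attached 24 h in 96-well plates, then exposed to ligand at 5 μM for 96 h. Alamar blue absorbance read at 570 nm. Viability of RARβ-transfected cells expressed relative to empty-vector cells. Mean ± SEM from at least three replicates.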
In general terms: Alamar Blue is a resazurin reagent that responds to reducing activity.

Series [2] is described as follows: Anticancer activity against human BE(2)-C cells transfected with pMEP4 empty vector assessed as reduction of cell viability at 20 uM after 72 hrs by Alamar blue assay. Type of series: functional. Summed up: (§1)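 BE(2)-C neuroblastoma cells stably carrying RARβ cDNA in pMEP4 episomal vector, or empty pMEP4, in DMEM with L-glutamine and 10% FCS at 37 °C, 5% CO2. Cells attached 24 h in 96-well plates, then treated 72 h. Alamar blue absorbance at 570 nm, viability expressed as percentage of negative control.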

A short description of series [3]: Anticancer activity against human BE(2)-C cells transfected with full-length human cloned RARbeta2 expressing pMEP4 vector assessed as reduction of cell viability at 20 uM after 72 hrs by Alamar blue assay. The format is functional. Summed up: as §1
Series [4] deals with SH-SY5Y. Put plainly: Anticancer activity against retinoid-sensitive human SH-SY5Y cells assessed as reduction of cell viability at 20 uM after 96 hrs by alamar blue assay. Type of series: functional. Summed up:
(§2)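 Alamar blue (resazurin) viability assay in SH-SY5Y or MDA-MB-231 cells grown in DMEM/L-glutamine/10% FCS, 37 °C, 5% CO2. After 24 h attachment in 6 replicate wells, cells were continuously exposed to serial dilutions for 96 h. Absorbance at 570 nm was read at 0 h and 5 h after reagent addition. Viability is % of matched 0.5% DMSO controls; mean ± SEM, three independent experiments.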

Series [5] has as its system MDA-MB-231. The experiment in a line: Anticancer activity against retinoid-resistant human MDA-MB-231 cells assessed as reduction of cell viability at 20 uM after 96 hrs by alamar blue assay. The format is functional. The conditions noted are these: MDA-MB-231, 96 h. The procedure, abridged: as §2
Series [6] has as its system SH-SY5Y. The experiment in a line: Anticancer activity against retinoid-sensitive human SH-SY5Y cells assessed as reduction of cell viability at 10 uM after 96 hrs by alamar blue assay. Type of series: functional. The procedure, abridged: as §2
Series [7] can be described thus: Upregulation of RARbeta2 mRNA expression in human BE(2)-C cells transfected with full-length human cloned RARbeta2 expressing pMEP4 vector at 10 nM after 24 hrs by quantitative real time PCR analysis relative to control. Type of series: functional, cell-based. Summed up:
(§3)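 RARβ-pMEP4 BE(2)-C cells attached 24 h in duplicate wells of 6-well plates, then exposed 24 h to compound (1 or 10 μM), 13-cis-retinoic acid (10 μM), AC261066 (10 nM) or DMSO (0.05%). Total RNA isolated, RARβ2 mRNA quantified by real-time PCR as fold change versus control.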
On the technique in general: In qPCR the cycle at which signal appears reflects the starting amount.

The test system of series [8] is SH-SY5Y. Put plainly: Anticancer activity against retinoid-sensitive human SH-SY5Y cells assessed as cell viability at 0.01 to 100 uM after 96 hrs by alamar blue assay. Type of series: functional, cell-based. The procedure, abridged:
as §2

Series [9] in a line: Upregulation of RARbeta2 mRNA expression in human BE(2)-C cells transfected with full-length human cloned RARbeta2 expressing pMEP4 vector at 10 uM after 24 hrs by quantitative real time PCR analysis relative to control. The format is functional, cell-based. The procedure, abridged: as §3
Series [10] can be described thus: Anticancer activity against human BE(2)-C cells transfected with full-length human cloned RARbeta2 expressing pMEP4 vector assessed as reduction of cell viability at 10 uM after 72 hrs by Alamar blue assay. Type of series: functional. Summed up:
as §1

The nature of series [11]: Anticancer activity against human BE(2)-C cells transfected with pMEP4 empty vector assessed as reduction of cell viability at 10 uM after 72 hrs by Alamar blue assay. Type of series: functional. The procedure, abridged:
as §1

Series [12] in a line: Cytotoxicity against human MRC5 cells assessed as reduction of cell viability at 1 uM after 96 hrs by alamar blue assay. The format is cell-based. The note with it: read-out: INH. The procedure, abridged:
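MRC-5 cells attached 24 h in 96-well plates, exposed to compound at 1 μM for 96 h. Viability by Alamar blue absorbance at 570 nm versus DMSO (0.5%) control.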

Series [13] relates to SH-SY5Y. Put plainly: Anticancer activity against retinoid-sensitive human SH-SY5Y cells assessed as reduction of cell viability at 1 uM after 96 hrs by alamar blue assay. Type of series: functional. The procedure, abridged: as §2
A short description of series [14]: Anticancer activity against human BE(2)-C cells transfected with full-length human cloned RARbeta2 expressing pMEP4 vector assessed as reduction of cell viability at 1 uM after 72 hrs by Alamar blue assay. Type of series: functional. Summed up: as §1
The subject of series [15] is SH-SY5Y. Put plainly: Anticancer activity against retinoid-sensitive human SH-SY5Y cells assessed as reduction of cell viability at 0.1 uM after 96 hrs by alamar blue assay. The format is functional. The procedure, abridged: as §2
Series [16] concerns MDA-MB-231. The experiment in a line: Anticancer activity against retinoid-resistant human MDA-MB-231 cells assessed as reduction of cell viability at 1 uM after 96 hrs by alamar blue assay. The format is functional. The conditions noted are these: MDA-MB-231, 96 h. Summed up: as §2
Series [17] can be described thus: Upregulation of RARbeta2 mRNA expression in human BE(2)-C cells transfected with full-length human cloned RARbeta2 expressing pMEP4 vector at 1 uM after 24 hrs by quantitative real time PCR analysis relative to control. Type of series: functional, cell-based. The procedure, abridged: as §3
Series [18] is described as follows: Anticancer activity against human BE(2)-C cells transfected with pMEP4 empty vector assessed as reduction of cell viability at 1 uM after 72 hrs by Alamar blue assay. Type of series: functional. The procedure, abridged:
as §1

The source made the active and inactive calls. The calls are words filed in the database; no cut-off is given here.

On to `O=C(CCSc1ccccc1)Nc1ccc(-c2cn3ccsc3n2)cc1`, for which the inhibition at 5 µM in series [1] is 20%.
The same measure, in the same setting: the same measure for `Cc1nn(CC(C)C)c2sc(C(=O)Nc3nc4ccccc4[nH]3)cc12`: 20%.
In the case of `O=C(Cc1c[nH]c2ccccc12)Nc1nc2ccc(Cl)cc2s1`, the inhibition at 20 µM in series [2] came out at 43%; in series [3], 48%.
`N[C@@H](Cc1ccccc1)C(=O)NCC(=O)Nc1nc2ccccc2s1`: the inhibition at 20 µM in the series with SH-SY5Y [4] and in the series with MDA-MB-231 [5] was 50% throughout. For the same molecule, the inhibition at 10 µM with SH-SY5Y [6] is 13%.
`CCCCOCCOc1nc(-c2ccc(C(=O)O)c(F)c2)sc1C` returned a fold change (FC) in [7] of 2.7.
As to `Cc1cccc2sc(NC(=O)CNC(=O)Cc3ccccc3)nc12`, the inhibition at 5 µM in series [1] is 20%.
In the case of `CC1(C)Cc2cccc(OCc3nnc(-c4ccccc4)o3)c2O1`, in [1], the inhibition at 5 µM was determined as 20%.
As to `O=C(Nc1nc2ccccc2s1)C(=O)c1c[nH]c2ccccc12`, the result with SH-SY5Y [8] was inactive.
As for `Cc1cc(C(=O)CSc2nnnn2C2CC2)c(C)n1C1CC1`, in series [1], the inhibition at 5 µM was found to be 20%.
The same measure, in the same setting: the figure for `Cc1nnc(SCc2nnc(-c3cccs3)o2)n1-c1ccccc1` is 20%.
In turn, `O=C(CCc1c[nH]c2ccccc12)Nc1nc2ccccc2s1` displayed a fold change (FC) in series [9] of 1.5. For the same molecule, the values for the Activity in series [10] and in [11] were 53% and 38%, respectively.
As to `CC1=C(/C=C/C(C)=C/C=C/C(C)=C\C(=O)O)C(C)(C)CCC1` [ISOTRETINOIN], in series [9], the fold change (FC) is 9.3. Also, in [12], the cytotoxicity at 96 h, 1 µM was 10%.
As for `Cn1cnnc1SCc1nnc(-c2ccc(Br)s2)o1`, the inhibition at 5 µM in series [1] was 20%.
With `O=C(Cc1c[nH]c2ccccc12)Nc1nc2ccccc2s1`, the inhibition at 1 µM in the series on SH-SY5Y [13] came out at 55%; in series [14], 50%; in the series on MDA-MB-231 [16], 58%; in series [18] it was 38%. Also, in the series on SH-SY5Y [15], the inhibition at 0.1 µM was 12%. Further, the fold change (FC) in [17] was determined as 2.1. Further, in [12], the cytotoxicity at 96 h, 1 µM turned out to be 20%.
For the molecule `Cc1ccc(NC(=O)c2cc3c(C)nn(CC(C)C)c3s2)c(O)c1`, the inhibition at 5 µM in [1] is 20%.
On to `CCOc1ccc2nc(NC(=O)Cc3c[nH]c4ccccc34)sc2c1`, for which the values for the inhibition at 20 µM in [2] and in series [3] were 29% and 39%, respectively.

The values above are taken from ChEMBL document CHEMBL2203119, “Synthesis of retinoid enhancers based on 2-aminobenzothiazoles for anti-cancer therapy” (Bioorg Med Chem, 2012).
